Holding throughout (type): functional
The test system of assay [1] is MCF7. The assay can be described thus: Growth inhibition of human MCF7 cells at 50 ug/ml after 24 hrs by MTT colorimetric assay. To be noted: MCF7, 24 h, read-out: GI. The method in brief:
(§1)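 Cells kept in RPMI 1640 with 10% FBS, 1% L-glutamine and penicillin-streptomycin at 37 °C, 5% CO2, and harvested with trypsin-EDTA. Seeded at 4 × 10⁴ cells/well, grown 24 h, then exposed to compound for 24 h at 37 °C. Medium replaced with phenol red-free medium, MTT (2 mg/ml) added for 4 h, formazan dissolved in isopropanol, A492 read. Inhibition taken versus untreated control wells; mean ± SD of three independent experiments.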

The test system of assay [2] is MDA-MB-231. The assay can be described thus: Growth inhibition of human MDA-MB-231 cells at 25 ug/ml after 24 hrs by MTT colorimetric assay. Conditions: MDA-MB-231, 24 h, read-out: GI. The method, boiled down: as §1
In general terms: Tetrazolium dyes change colour on reduction, which living cells bring about.

The test system of assay [3] is MDA-MB-231. The assay can be described thus: Growth inhibition of human MDA-MB-231 cells at 50 ug/ml after 24 hrs by MTT colorimetric assay. To be noted: MDA-MB-231, 24 h, read-out: GI. The method, boiled down: as §1
The subject of assay [4] is MCF7. The assay is described as follows: Growth inhibition of human MCF7 cells at 25 ug/ml after 24 hrs by MTT colorimetric assay. Conditions: MCF7, 24 h, read-out: GI. The method in brief: as §1
The subject of another assay is T47D. The assay is described as follows: Growth inhibition of human T47D cells at 25 ug/ml after 24 hrs by MTT colorimetric assay. Conditions: read-out: GI. The method, boiled down: as §1

The structures appear in SMILES notation.

With `O=C1OC[C@H](Cc2ccc3c(c2)OCO3)[C@H]1Cc1ccccc1`, the inhibition of growth at 50 µg/mL in the assay with MCF7 [1] amounted to 46%; in the assay with MDA-MB-231 [3], 36.2%. The results for the inhibition of growth at 25 µg/mL in the assay with MDA-MB-231 [2], with MCF7 [4] and in the assay on T47D were 26.2%, 17% and 61.9%, respectively.
Turning to `COc1ccc(C(O)[C@H]2C(=O)OC[C@@H]2Cc2ccc3c(c2)OCO3)cc1` (mixture of isomers), the figures for the inhibition of growth at 50 µg/mL in the assay on MCF7 [1] and in the assay with MDA-MB-231 [3] were 22.4% and 48.8%, respectively. Also, the inhibition of growth at 25 µg/mL was 10.1% in the assay with MDA-MB-231 [2] and 42.7% in the assay with MCF7 [4].
As for `COc1cccc2c1C(=O)c1c(O)c3c(c(O)c1C2=O)C[C@@](O)(C(=O)CO)C[C@@H]3O[C@H]1C[C@H](N)[C@H](O)[C@H](C)O1` [DOXORUBICIN], the inhibition of growth at 50 µg/mL turned out to be 31.8% in the assay on MCF7 [1] and 48.8% with MDA-MB-231 [3]. Moreover, the inhibition of growth at 25 µg/mL in the assay with MDA-MB-231 [2] came out at 57.9%; in the assay on MCF7 [4] it was 54.6%; with T47D it was 60%.
With `CC/C(=C(\c1ccccc1)c1ccc(OCCN(C)C)cc1)c1ccccc1` [TAMOXIFEN], the inhibition of growth at 50 µg/mL amounted to 25% with MCF7 [1] and 67.7% in the assay with MDA-MB-231 [3]. The values for the inhibition of growth at 25 µg/mL in the assay on MDA-MB-231 [2], in the assay with MCF7 [4] and in the assay on T47D were 58.6%, 65.7% and 67.8%, respectively.
On the same counts, the results for `COc1cc(C(O)[C@H]2C(=O)OC[C@@H]2Cc2ccc3c(c2)OCO3)cc(OC)c1OC` (mixture of isomers) are 37.7%, 10.2%, -1.9%, 5.2% and 50.1%.
For `O=C1OC[C@H](Cc2ccc3c(c2)OCO3)[C@H]1C(O)c1ccc([N+](=O)[O-])cc1` (mixture of isomers), the inhibition of growth at 50 µg/mL in the assay on MCF7 [1] is 38.8%; in the assay on MDA-MB-231 [3], 29%. For the same molecule, the inhibition of growth at 25 µg/mL with MDA-MB-231 [2] was determined as 22.5%; in the assay on MCF7 [4] it was 7.2%.
Regarding `O=C1OC[C@H](Cc2ccc3c(c2)OCO3)[C@H]1[C@H](O)c1ccccc1Cl`, the inhibition of growth at 50 µg/mL in the assay with MCF7 [1] was found to be 7.5%; with MDA-MB-231 [3], 47.3%. In addition, the inhibition of growth at 25 µg/mL in the assay on MDA-MB-231 [2] turned out to be 34.8%; with MCF7 [4] it was 15.8%; with T47D, 50.2%.
As to `COc1cccc(C(O)[C@H]2C(=O)OC[C@@H]2Cc2ccc3c(c2)OCO3)c1` (mixture of isomers), the results for the inhibition of growth at 50 µg/mL in the assay on MCF7 [1] and with MDA-MB-231 [3] were 12.2% and 41.9%, respectively. Moreover, the inhibition of growth at 25 µg/mL in the assay with MDA-MB-231 [2] was 14.5%; with MCF7 [4], -3.8%.
With `O=C1OC[C@H](Cc2ccc3c(c2)OCO3)[C@H]1C(O)c1ccccc1[N+](=O)[O-]` (mixture of isomers), the inhibition of growth at 50 µg/mL in the assay with MCF7 [1] was -0.2%; with MDA-MB-231 [3], 35.1%. The inhibition of growth at 25 µg/mL in the assay on MDA-MB-231 [2] amounted to 7.9%; with MCF7 [4] it was 21.9%; with T47D it was 38.1%.
Consider `O=C1OC[C@H](Cc2ccc3c(c2)OCO3)[C@H]1[C@H](O)c1ccc([N+](=O)[O-])cc1`, for which the inhibition of growth at 50 µg/mL in the assay with MCF7 [1] worked out at 17.9%; with MDA-MB-231 [3], 20.1%. Further, the figures for the inhibition of growth at 25 µg/mL with MDA-MB-231 [2] and in the assay on MCF7 [4] were 17.9% and 24.6%, respectively.
For the molecule `O=C1OC[C@H](Cc2ccc3c(c2)OCO3)[C@H]1[C@@H](O)c1ccccc1Cl`, the inhibition of growth at 50 µg/mL was found to be 31.9% with MCF7 [1] and 26.4% in the assay with MDA-MB-231 [3]. Also, the inhibition of growth at 25 µg/mL was found to be 19% in the assay on MDA-MB-231 [2], 8.5% in the assay with MCF7 [4] and 52.9% with T47D.

Values taken from ChEMBL document CHEMBL1629421, “Isochaihulactone analogues: synthesis and anti-proliferative activity of novel dibenzylbutyrolactones” (2010).
